Measurements published in ChEMBL document CHEMBL3259810, “Design and synthesis of 3,4-dihydro-2H-benzo[h]chromene derivatives as potential NF-κB inhibitors” (Bioorg Med Chem Lett, 2014).

Experiments:
[1] = test system: NCI-H23; experiment: Cytotoxicity against human NCI-H23 cells assessed as growth inhibition after 72 hrs by SRB assay; assay type: functional; conditions: NCI-H23, 72 h
[2] = target: T1, Nuclear factor NF-kappa-B complex (Homo sapiens) (UniProt Q00653+P19838+Q04206); experiment: Inhibition of transcriptional activity of NF-kappaB (unknown origin) transfected in LPS-stimulated mouse RAW264.7 cells at 100 uM after 16 hrs by secretory alkaline phosphatase reporter gene assay relative to control; assay type: cell-based
How it was run: (§1)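 LPS-stimulated RAW 264.7 macrophages carrying NF-κB-driven SEAP reporter; cell-free media heated 65℃ 5 min, then reacted with 500 µM 4-methylumbelliferyl phosphate, 2 M diethanolamine, 1 mM MgCl₂ in the dark at room temperature for 1 h. Fluorescence read at excitation 360 nm / emission 449 nm (RFU). Percent inhibition tested at 100 μM; IC₅₀ as mean of three experiments.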

[3] = target: Nuclear factor NF-kappa-B complex (Homo sapiens, UniProt P19838+Q00653+Q04206); experiment: Inhibition of transcriptional activity of NF-kappaB (unknown origin) transfected in LPS-stimulated mouse RAW264.7 cells after 16 hrs by secretory alkaline phosphatase reporter gene assay; assay type: cell-based; how it was run: as §1
[4] = target: T1, Nuclear factor NF-kappa-B complex (Homo sapiens); experiment: Potency index, ratio of PDTC IC50 to compound IC50 for inhibition of transcriptional activity of NF-kappaB (unknown origin) transfected in LPS-stimulated mouse RAW264.7 cells

Nuclear factor NF-kappa-B complex, sequence (P19838 1-433 limits assumed): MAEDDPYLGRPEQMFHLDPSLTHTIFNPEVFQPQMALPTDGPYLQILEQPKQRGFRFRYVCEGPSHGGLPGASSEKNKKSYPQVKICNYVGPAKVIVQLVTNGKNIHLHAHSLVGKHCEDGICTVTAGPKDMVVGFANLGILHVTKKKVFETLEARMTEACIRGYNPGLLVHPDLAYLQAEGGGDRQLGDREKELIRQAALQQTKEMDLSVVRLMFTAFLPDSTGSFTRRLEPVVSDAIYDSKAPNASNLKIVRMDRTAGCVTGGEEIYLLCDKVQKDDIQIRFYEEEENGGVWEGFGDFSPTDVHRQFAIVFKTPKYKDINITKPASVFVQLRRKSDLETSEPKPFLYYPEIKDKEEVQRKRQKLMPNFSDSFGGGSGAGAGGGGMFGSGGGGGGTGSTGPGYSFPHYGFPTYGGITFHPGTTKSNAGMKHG
Nuclear factor NF-kappa-B complex, sequence (Q00653 1-454 limits assumed): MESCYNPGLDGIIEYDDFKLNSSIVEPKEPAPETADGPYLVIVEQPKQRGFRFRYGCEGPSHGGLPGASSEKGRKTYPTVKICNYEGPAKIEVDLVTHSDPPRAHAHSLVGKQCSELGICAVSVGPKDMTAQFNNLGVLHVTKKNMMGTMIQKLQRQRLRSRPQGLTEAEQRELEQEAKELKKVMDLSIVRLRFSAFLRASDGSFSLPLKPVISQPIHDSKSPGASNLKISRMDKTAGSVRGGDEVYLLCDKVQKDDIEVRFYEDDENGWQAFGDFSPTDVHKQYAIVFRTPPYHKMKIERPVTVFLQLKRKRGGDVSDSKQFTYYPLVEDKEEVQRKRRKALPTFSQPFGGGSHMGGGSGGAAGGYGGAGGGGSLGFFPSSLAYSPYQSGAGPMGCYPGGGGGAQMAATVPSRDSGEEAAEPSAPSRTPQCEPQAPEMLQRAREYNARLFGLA
Nuclear factor NF-kappa-B complex, sequence (Q04206 whole entry): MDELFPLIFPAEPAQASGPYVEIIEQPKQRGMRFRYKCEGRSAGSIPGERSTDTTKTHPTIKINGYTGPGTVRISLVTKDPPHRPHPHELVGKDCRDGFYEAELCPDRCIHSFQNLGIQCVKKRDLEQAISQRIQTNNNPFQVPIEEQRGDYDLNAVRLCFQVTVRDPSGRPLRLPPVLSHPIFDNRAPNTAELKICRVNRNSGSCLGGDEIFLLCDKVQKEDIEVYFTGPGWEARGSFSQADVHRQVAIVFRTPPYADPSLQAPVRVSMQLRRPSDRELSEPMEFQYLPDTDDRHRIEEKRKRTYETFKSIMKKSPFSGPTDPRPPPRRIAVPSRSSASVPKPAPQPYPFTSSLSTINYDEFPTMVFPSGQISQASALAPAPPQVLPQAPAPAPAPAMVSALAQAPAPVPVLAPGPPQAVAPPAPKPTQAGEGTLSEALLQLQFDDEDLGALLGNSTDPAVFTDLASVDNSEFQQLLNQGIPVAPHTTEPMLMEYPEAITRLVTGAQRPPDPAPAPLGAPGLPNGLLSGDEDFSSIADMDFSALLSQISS
T1 sequence (P19838 whole entry, looked up): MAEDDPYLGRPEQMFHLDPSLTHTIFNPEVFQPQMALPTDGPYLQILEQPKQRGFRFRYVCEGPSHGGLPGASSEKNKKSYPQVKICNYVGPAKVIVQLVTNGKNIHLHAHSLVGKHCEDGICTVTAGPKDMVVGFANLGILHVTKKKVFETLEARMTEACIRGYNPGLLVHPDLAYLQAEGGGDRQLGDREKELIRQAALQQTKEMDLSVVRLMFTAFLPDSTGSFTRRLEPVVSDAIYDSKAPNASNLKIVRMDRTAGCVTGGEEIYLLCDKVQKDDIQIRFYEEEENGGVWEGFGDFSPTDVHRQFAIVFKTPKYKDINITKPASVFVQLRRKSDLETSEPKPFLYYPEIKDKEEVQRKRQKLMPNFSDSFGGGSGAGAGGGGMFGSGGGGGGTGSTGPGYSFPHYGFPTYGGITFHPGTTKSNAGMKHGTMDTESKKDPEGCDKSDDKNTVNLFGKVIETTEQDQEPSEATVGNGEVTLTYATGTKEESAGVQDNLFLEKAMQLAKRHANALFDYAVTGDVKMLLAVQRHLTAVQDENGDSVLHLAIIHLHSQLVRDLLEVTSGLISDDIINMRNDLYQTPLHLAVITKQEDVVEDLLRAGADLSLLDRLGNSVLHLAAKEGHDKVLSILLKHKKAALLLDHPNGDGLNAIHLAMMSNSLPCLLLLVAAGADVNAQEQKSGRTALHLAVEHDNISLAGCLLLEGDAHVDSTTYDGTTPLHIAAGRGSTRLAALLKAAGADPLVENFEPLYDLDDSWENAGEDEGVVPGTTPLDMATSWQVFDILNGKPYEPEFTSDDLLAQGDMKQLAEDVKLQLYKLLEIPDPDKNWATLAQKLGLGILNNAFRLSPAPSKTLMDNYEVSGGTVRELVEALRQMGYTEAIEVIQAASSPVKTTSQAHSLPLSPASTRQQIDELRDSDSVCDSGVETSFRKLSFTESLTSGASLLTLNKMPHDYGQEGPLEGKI
T1 sequence (Q00653 whole entry, looked up): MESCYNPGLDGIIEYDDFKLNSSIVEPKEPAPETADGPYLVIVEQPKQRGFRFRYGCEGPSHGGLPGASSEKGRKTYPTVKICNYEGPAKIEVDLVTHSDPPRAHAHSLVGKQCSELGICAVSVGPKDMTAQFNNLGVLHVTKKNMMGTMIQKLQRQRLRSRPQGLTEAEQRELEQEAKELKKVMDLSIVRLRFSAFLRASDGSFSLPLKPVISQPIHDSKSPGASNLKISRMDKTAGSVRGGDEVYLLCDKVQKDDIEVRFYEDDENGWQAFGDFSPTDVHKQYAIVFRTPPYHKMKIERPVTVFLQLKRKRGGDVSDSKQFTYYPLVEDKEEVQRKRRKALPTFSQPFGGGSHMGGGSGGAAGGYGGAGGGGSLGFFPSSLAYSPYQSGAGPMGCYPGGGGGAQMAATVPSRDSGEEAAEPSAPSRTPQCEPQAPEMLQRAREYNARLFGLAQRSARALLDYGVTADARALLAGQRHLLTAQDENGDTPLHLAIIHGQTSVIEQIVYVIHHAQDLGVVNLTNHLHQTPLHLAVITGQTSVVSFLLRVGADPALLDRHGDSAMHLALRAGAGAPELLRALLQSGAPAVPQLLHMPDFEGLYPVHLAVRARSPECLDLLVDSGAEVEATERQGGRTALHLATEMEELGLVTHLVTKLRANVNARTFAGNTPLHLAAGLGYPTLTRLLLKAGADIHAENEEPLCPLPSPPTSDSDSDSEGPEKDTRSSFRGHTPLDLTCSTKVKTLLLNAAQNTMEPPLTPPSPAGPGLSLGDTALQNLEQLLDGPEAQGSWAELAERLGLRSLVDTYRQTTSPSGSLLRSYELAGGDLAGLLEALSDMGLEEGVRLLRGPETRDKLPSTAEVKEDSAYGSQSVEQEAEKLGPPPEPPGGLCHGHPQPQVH
T1 sequence (Q04206 whole entry, looked up): as the sequence (Q04206 whole entry) above

| inhibition [2] | IC50 [3] | Ratio IC50 [4] | SMILES | GI50 [1] |
| --- | --- | --- | --- | --- |
| 49% | – | – | c1ccc(NCC2CCc3ccc4ccccc4c3O2)cc1 (stereo unspecified) | 25.8 µM |
| > 100% | 5.8 µM | – | O=C(Nc1ccc(Cl)cc1)C1CCc2ccc3ccccc3c2O1 (stereo unspecified) | 2.79 µM |
| 77% | 56.3 µM | – | CC(C)CC(=O)NCC1CCc2ccc3ccccc3c2O1 (stereo unspecified) | > 30 µM |
| 31% | – | – | CC(C)C(=O)NCC1CCc2ccc3ccccc3c2O1 (stereo unspecified) | > 30 µM |
| > 100% | 27.1 µM | – | CC(C)CNCC1CCc2ccc3ccccc3c2O1 (stereo unspecified) | 11.7 µM |
| > 100% | 2.4 µM | 15 | O=C(Nc1ccccc1C(F)(F)F)C1CCc2ccc3ccccc3c2O1 (stereo unspecified) | 0.521 µM |
| 88% | 44.5 µM | – | COc1ccc(NCC2CCc3ccc4ccccc4c3O2)cc1 (stereo unspecified) | 12.8 µM |
| > 100% | 48.6 µM | – | O=C(NCC1CCc2ccc3ccccc3c2O1)c1ccccc1 (stereo unspecified) | 11.4 µM |
| > 100% | 12.9 µM | – | COc1ccc(NC(=O)C2CCc3ccc4ccccc4c3O2)cc1 (stereo unspecified) | 3.98 µM |
| 62% | 43.5 µM | – | O=C(Nc1ccccc1)C1CCc2ccc3ccccc3c2O1 (stereo unspecified) | > 30 µM |
| 36% | – | – | Clc1cccc(NCC2CCc3ccc4ccccc4c3O2)c1 (stereo unspecified) | 17.2 µM |
| – | 40.1 µM | – | COc1cc2c(cc1O)CCC(C(=O)Nc1ccccc1)O2 (stereo unspecified) | – |
| 87% | 27.9 µM | – | O=C(Nc1cccc(Cl)c1)C1CCc2ccc3ccccc3c2O1 (stereo unspecified) | > 30 µM |
| > 100% | 5 µM | – | O=C(Nc1ccc(O)cc1)C1CCc2ccc3ccccc3c2O1 (stereo unspecified) | 11.3 µM |
| 35% | – | – | CC(=O)NCC1CCc2ccc3ccccc3c2O1 (stereo unspecified) | > 30 µM |
| 91% | 12.3 µM | – | O=C(Nc1ccccc1O)C1CCc2ccc3ccccc3c2O1 (stereo unspecified) | > 30 µM |
| 66% | 63.8 µM | – | O=C(Nc1cc(C(F)(F)F)cc(C(F)(F)F)c1)C1CCc2ccc3ccccc3c2O1 (stereo unspecified) | 11.2 µM |
| > 100% | 14.6 µM | – | c1ccc(CNCC2CCc3ccc4ccccc4c3O2)cc1 (stereo unspecified) | 10.4 µM |
| 39% | – | – | CCNCC1CCc2ccc3ccccc3c2O1 (stereo unspecified) | > 30 µM |
| 40% | – | – | O=C(Nc1ccc(Cl)c(Cl)c1)C1CCc2ccc3ccccc3c2O1 (stereo unspecified) | 23.5 µM |
| 96% | 56.3 µM | – | FC(F)(F)c1cc(NCC2CCc3ccc4ccccc4c3O2)cc(C(F)(F)F)c1 (stereo unspecified) | 14.6 µM |
| > 100% | 12.9 µM | – | O=C(Nc1ccc(C(F)(F)F)cc1)C1CCc2ccc3ccccc3c2O1 (stereo unspecified) | 3.48 µM |
| > 100% | 25.9 µM | – | CC(C)CCNCC1CCc2ccc3ccccc3c2O1 (stereo unspecified) | 11.3 µM |
| 94% | 26.5 µM | – | Clc1ccc(NCC2CCc3ccc4ccccc4c3O2)cc1 (stereo unspecified) | 29.8 µM |
| 42% | – | – | FC(F)(F)c1ccc(NCC2CCc3ccc4ccccc4c3O2)cc1 (stereo unspecified) | > 30 µM |
| 52% | 96.7 µM | – | O=C(Nc1cc(Cl)cc(Cl)c1)C1CCc2ccc3ccccc3c2O1 (stereo unspecified) | > 30 µM |

| SMILES | inhibition [2] | IC50 [3] | Ratio IC50 [4] | GI50 [1] |
| --- | --- | --- | --- | --- |
| S=C(S)N1CCCC1 [PYRROLIDINE DITHIOCARBAMATE] | – | 37.2 µM | – | – |
